Each structure is given as a SMILES string.

A short description of series [1]: Apparent permeability across apical to basolateral side in human Caco2 cells at 10 uM after 1 hr. Format: ADME, cell-based. The following applies: Caco-2. An outline of the steps: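 Caco-2 monolayers; 10 µM compound in pH 7.4 HBSS added to apical side (A→B) or basolateral side (B→A), receiver holding pH 7.4 HBSS with 1% DMSO. Incubated 1 h at 37 °C, 5% CO2, 95% humidity. Drug amounts on both sides measured and permeability calculated for each direction.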
Background: Caco-2 cells form a polarised layer with tight junctions and transporters.

Series [2] can be described thus: Ratio of AUC (0 to t) in BALB/C mouse liver to plasma at 14.5 mg/kg, po administered as single dose by LC-MS/MS analysis. The settings on record: read-out: Ratio AUC. The format is ADME, organism-based.
Series [3] in a line: Lipophilicity, log D of the compound. The format is physicochemical. The settings on record: octanol/water.
Series [4] in a line: AUC (0 to t) in BALB/C mouse plasma at 14.5 mg/kg, po administered as single dose by LC-MS/MS analysis. The format is ADME, organism-based. The settings on record: in vivo.
The nature of series [5]: Cmax in BALB/C mouse plasma at 1 mg/kg, iv administered as single dose by LC-MS/MS analysis. Details: dose 1 mg/kg, route intravenous. The format is ADME, organism-based. The method in brief:
(§1)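 Male BALB/C mice given single doses of 1 mg/kg iv (5% DMSO, 40% PEG400, 55% saline), or 2 or 14.5 mg/kg po (1% RC-591 in water). Blood taken at set times into sodium heparin and plasma separated at 4 °C; livers from po groups taken right after bleeding, rinsed and blotted. Plasma and liver levels measured by LC–MS/MS.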

Series [6] relates to Mus musculus. The series can be described thus: AUC (0 to infinity) in BALB/C mouse plasma at 1 mg/kg, iv administered as single dose by LC-MS/MS analysis. Format: ADME, organism-based. Details: dose 1 mg/kg, route intravenous, time infinity. The following applies: in vivo.
Series [7] concerns Mus musculus. The series can be described thus: AUC (0 to infinity) in BALB/C mouse plasma at 2 mg/kg, po administered as single dose by LC-MS/MS analysis. The format is ADME, organism-based. Details: dose 2 mg/kg, route oral, time infinity. The settings on record: in vivo.
Series [8] in a line: Dissociation constant, pKa of the compound. The format is physicochemical.
Series [9] in a line: Cmax in BALB/C mouse plasma at 14.5 mg/kg, po administered as single dose by LC-MS/MS analysis. Format: ADME, organism-based. Details: dose 14.5 mg/kg, route oral. The method in brief:
as §1

Series [10] in a line: Cmax in BALB/C mouse liver at 14.5 mg/kg, po administered as single dose by LC-MS/MS analysis. The format is ADME, organism-based. Details: dose 14.5 mg/kg, route oral. The method in brief:
as §1

A short description of series [11]: Volume of distribution at steady state in BALB/C mouse at 1 mg/kg, iv by LC-MS/MS analysis. The format is ADME, organism-based. The following applies: in vivo, read-out: Vdss. An outline of the steps:
as §1

The nature of series [12]: Oral bioavailability in cynomolgus monkey. The format is ADME, organism-based, Macaca fascicularis. The settings on record: in vivo.
A short description of series [13]: Oral bioavailability in BALB/C mouse at 2 mg/kg administered as single dose by LC-MS/MS analysis. The following applies: in vivo. The format is ADME, organism-based. The method in brief:
as §1

The nature of series [14]: Cmax in BALB/C mouse plasma at 2 mg/kg, po administered as single dose by LC-MS/MS analysis. Format: ADME, organism-based. Details: dose 2 mg/kg, route oral. An outline of the steps:
as §1

The nature of series [15]: AUC (0 to t) in BALB/C mouse liver at 14.5 mg/kg, po administered as single dose by LC-MS/MS analysis. Format: ADME, organism-based. The following applies: in vivo.

For `COCCCOc1cc2c(cc1OC)-c1cc(=O)c(C(=O)O)cn1[C@H](C(C)C)C2`, in [1], the Papp A→B at 1 h, 10 µM stood at 12.8 ×10⁻⁶ cm/s. The Kp in series [2] came out at 4. Moreover, in series [3], the logD is 1.28. In addition, the values for the AUCt in [4] and in [15] were 4366 ng·mL·h and 17265 ng·mL·h, respectively. The Cmax is 466 ng/mL in series [5], 2040 ng/mL in series [9], 11000 ng/mL in [10] and 322 ng/mL in series [14]. The values for the AUC in the series on Mus musculus [6] and in the series with Mus musculus [7] were 398 ng·mL·h and 490 ng·mL·h, respectively. The molecule also yielded a pKa in series [8] of 5.79. In addition, the Vd in series [11] worked out at 2.07 L/kg. The bioavailability in series [12] turned out to be 57%; in [13] it was 62%.

As usually defined, the Papp A→B is the apparent permeability from the apical to the basolateral side of a cell layer. Usually logD stands for the decadic logarithm of the distribution of all forms, ionised or not, between an organic phase and buffer at a given pH. The term Cmax denotes the peak of the concentration-time curve. By pKa is commonly meant the negative logarithm of the acid dissociation constant. As a reminder, the bioavailability is the share of a dose that reaches the circulation, judged against a reference dose that is usually intravenous.

(Values after ChEMBL document CHEMBL4265974, “Discovery of RG7834: The First-in-Class Selective and Orally Available Small Molecule Hepatitis B Virus Expression Inhibitor with Novel Mechanism of Action” (J Med Chem, 2018).)
